Measured values published in publication PMC9323481 (Diabetes, Obesity & Metabolism, 2022).

How the values were obtained:
Assay type in all cases: in vivo, human
[1] = test system: patients with type 2 diabetes and CKD on insulin ≥20 units per day; test: Total daily insulin dose; conditions: participants on insulin ≥20 units per day; range –194, 20; placebo 0.0, p = .073
How it was run: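 Exploratory endpoint: change in total daily insulin dose from baseline to end of dosing, in participants on ≥20 units/day. Randomization was stratified by insulin dose (≥20 vs <20 units/day). Dosing was once-daily s.c., titrated 50-300 μg over 32 days, against placebo. Analysed by two-sample t-test with unequal variance and Satterthwaite approximation.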

[2] = test system: patients with type 2 diabetes and CKD; test: Clinical chemistry and eGFR percent change; conditions: baseline to day 32
[3] = test system: patients with type 2 diabetes and CKD; test: UACR and eGFR
How it was run: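 Exploratory endpoints: change from baseline in mean urinary albumin-to-creatinine ratio (UACR) and eGFR. Dosing was randomized, double-blind, once-daily s.c., titrated 50-300 μg over 32 days, against placebo. Change in UACR was analysed by t-test with unequal variance. Continuous endpoints were analysed by ANCOVA with baseline as covariate, intent-to-treat population.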

Pharmacokinetics = conditions: repeat daily s.c. administration 50-300 μg; plasma
How it was run: (§1)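 Secondary endpoints of a 32-day trial: once-daily morning s.c. dosing titrated through 50 μg for 4 days, 100 μg for 7 days, 200 μg for 7 days and 300 μg for 14 days. Pharmacokinetic parameters and anti-drug antibody titre were summarized with descriptive statistics only.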

[4] = test system: patients with type 2 diabetes and CKD; test: Bodyweight; conditions: p < .001
How it was run: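 Randomized 1:1, double-blind; test compound or placebo given s.c. once daily each morning. Test compound dose titration: 50 μg for 4 days, 100 μg for 7 days, 200 μg for 7 days, then 300 μg for 14 days. Percentage and absolute change in bodyweight from baseline, intent-to-treat population. ANCOVA with treatment as fixed factor and baseline as covariate.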

[5] = test system: patients with type 2 diabetes and CKD; test: Treatment-emergent adverse events
How it was run: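 Incidence of adverse events and serious adverse events during 32 days of once-daily s.c. dosing (titrated 50→100→200→300 μg) or placebo. Clinically significant hypoglycaemia was defined as capillary or venous plasma glucose <54 mg/dl (3.0 mmol/L). Safety analyses used the as-treated population with descriptive statistics.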

[6] = test system: patients with type 2 diabetes and CKD; test: Fasting plasma glucose and HbA1c; conditions: s.c. once daily, 50-300 μg; for Change in LS mean fasting plasma glucose from baseline to day 32: 32 days
[7] = test system: patients with type 2 diabetes and CKD; test: Supine blood pressure and heart rate
How it was run: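 Vital signs, blood pressure and 24-h pulse rate were safety endpoints, taken as change from baseline. Randomized double-blind design: once-daily morning s.c. test compound titrated 50 μg (4 days), 100 μg (7 days), 200 μg (7 days), 300 μg (14 days), or placebo for 32 days. ANCOVA with baseline as covariate, as-treated population.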

[8] = test system: patients with type 2 diabetes and CKD; test: Immunogenicity; conditions: serum anti-drug antibody
How it was run: as §1

[9] = test system: patients with type 2 diabetes and CKD; test: Continuous glucose monitoring
How it was run: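 Double-blind, placebo-controlled, once-daily s.c. dosing titrated 50→100→200→300 μg over 32 days. Continuous glucose monitoring gave the percentage of time with interstitial glucose in the target range of 70-180 mg/dl (3.9-10 mmol/L) over a 7-day period, at baseline and in the final week of treatment. Change analysed by Wilcoxon rank-sum test, intent-to-treat population.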

Substance: cotadutide
- Median absolute change in total daily insulin dose from baseline to day 32 [1]: –16.0 units per day
- Trends or shifts from baseline in serum chemistry [2]: no clinically meaningful trends or shifts
- LS mean change in eGFR ([3]; 90% CI –1.29, 3.62, placebo –1.10, p = .268): 1.17 ml/min/1.73 m^2
- Change in LS mean UACR from baseline to day 33 ([3]; all participants, placebo 5.43%, not significant): –7.65%
- Exposure at Ctrough with dose (Pharmacokinetics): linear increased exposure
- LS mean change in absolute bodyweight from baseline to day 33 ([4]; 90% CI –4.2, –2.62, placebo –0.13 kg): –3.41 kg
- LS mean percentage change in bodyweight from baseline to day 33 ([4]; 90% CI –4.55, –2.83, placebo –0.21%): –3.69%
- Mild/moderate adverse events, participants ([5]; abstract, placebo 35.0%): 71.4%
- Treatment-emergent adverse event: Any ([5]; n = 21, as-treated, placebo 13 (65.0)): 20 (95.2) n (%)
- Treatment-emergent adverse event: Hypoglycaemia ([5]; n = 21, clinically significant, capillary or venous plasma glucose <54 mg/dl (3.0 mmol/L), placebo 1 (5.0)): 3 (14.3) n (%)
- Treatment-emergent adverse event: Decreased appetite ([5]; n = 21, placebo 0): 3 (14.3) n (%)
- Treatment-emergent adverse event: Diarrhoea ([5]; n = 21, placebo 0): 5 (23.8) n (%)
- Treatment-emergent adverse event: Flatulence ([5]; n = 21, placebo 0): 2 (9.5) n (%)
- Treatment-emergent adverse event: Leading to death (no. patients) ([5]; n = 21, placebo 0): 1 (4.8) n (%)
- Treatment-emergent adverse event: Serious related to cotadutide ([5]; n = 21, placebo 0): 1 (4.8) n (%)
- Treatment-emergent adverse event: Dizziness ([5]; n = 21, placebo 1 (5.0)): 2 (9.5) n (%)
- Treatment-emergent adverse event: Dyspepsia ([5]; n = 21, placebo 1 (5.0)): 5 (23.8) n (%)
- Treatment-emergent adverse event: Leading to study discontinuation (no. patients) ([5]; n = 21, placebo 1 (5.0)): 2 (9.5) n (%)
- Treatment-emergent adverse event: Vomiting ([5]; n = 21, placebo 1 (5.0)): 6 (28.6) n (%)
- Treatment-emergent adverse event: Headache ([5]; n = 21, placebo 2 (10.0)): 2 (9.5) n (%)
- Treatment-emergent adverse event: Nasopharyngitis ([5]; n = 21, placebo 2 (10.0)): 3 (14.3) n (%)
- Treatment-emergent adverse event: Serious (no. patients) ([5]; n = 21, placebo 2 (10.0)): 2 (9.5) n (%)
- Treatment-emergent adverse event: Nausea ([5]; n = 21, placebo 4 (20.0)): 9 (42.9) n (%)
- Treatment-emergent adverse event: Any related to cotadutide ([5]; n = 21, placebo 7 (35.0)): 15 (71.4) n (%)
- AEs of severe hypoglycaemia ([5]; whole study): no recorded AEs
- Change in LS mean fasting plasma glucose from baseline to day 32 ([6]; placebo 0.03): 1.09 mmol/L
- Change in LS mean fasting plasma glucose from baseline to day 32 ([6]; placebo +0.60, p = .089): –19.55 mg/dl
- Change in LS mean HbA1c from baseline to day 32 ([6]; placebo +0.01%, p < .001): –0.65%
- Increase in LS mean heart rate from baseline to day 32 ([7]; placebo 3.14, p < .001): 14.13 beats per minute
- Increase in LS mean supine diastolic blood pressure from baseline to day 32 ([7]; placebo 3.40, p = .421): 0.57 mmHg
- Increase in LS mean supine systolic blood pressure from baseline to day 32 ([7]; placebo 8.69, p = .144): 1.44 mmHg
- Treatment-boosted ADA response [8]: No participants
- Mean percentage of time within target range over a 7-day period ([9]; 100 μg dose period, placebo 48.57%): 75.82%
- Mean percentage of time within target range over a 7-day period ([9]; 200 μg dose period, placebo 54.99%): 78.69%
- Mean percentage of time within target range over a 7-day period ([9]; 300 μg dose period, placebo 40.66%): 78.18%
- Time in clinically significant hypoglycaemia (glucose <54 mg/dl or <3.0 mmol/L) ([9]; CGM, entire dosing period, placebo 0.66%, p = .010): 2.01%
- Time in hypoglycaemia (glucose <70 mg/dl or <3.9 mmol/L) ([9]; CGM, entire dosing period, placebo 2.73%, p = .061): 6.07%
- Time in hyperglycaemia (glucose >180 mg/dl or 10 mmol/L) ([9]; CGM, entire dosing period, placebo 37.39%, p = .001): 10.50%
